Measured values: ChEMBL document CHEMBL4190388, “Discovery and Optimization of Indolyl-Containing 4-Hydroxy-2-Pyridone Type II DNA Topoisomerase Inhibitors Active against Multidrug Resistant Gram-negative Bacteria” (J Med Chem, 2018)
pIC50: −log10 of the molar value. ≈ marks a conversion by molar mass, not a printed value.

Columns and labels:
Escherichia coli [1] = assay: Antibacterial activity against fluoroquinolone resistant Escherichia coli SKM18 by CLSI M100-S17 protocol based method; assay type: functional
Escherichia coli [2] = assay: Antibacterial activity against wild type Escherichia coli ATCC 25922 by CLSI M100-S17 protocol based method; assay type: functional
Escherichia coli [3] = assay: Antibacterial activity against quinolone resistance Escherichia coli isolate ELZ4251 harboring gyrA/parC mutant by CLSI M100-S17 protocol based method; assay type: functional
Acinetobacter baumannii [4] = assay: Antibacterial activity against wild type Acinetobacter baumannii ATCC BAA-747 by CLSI M100-S17 protocol based method; assay type: functional
Acinetobacter baumannii [5] = assay: Antibacterial activity against fluoroquinolone resistant Acinetobacter baumannii isolate MMX2240 by CLSI M100-S17 protocol based method; assay type: functional
Klebsiella pneumoniae = assay: Antibacterial activity against wild type Klebsiella pneumoniae ATCC 35657 by CLSI M100-S17 protocol based method; assay type: functional
Escherichia coli [6] = assay: Antibacterial activity against wild type Escherichia coli ATCC 25922 in presence of HSA by CLSI M100-S17 protocol based method; assay type: functional
Mus musculus [7] = assay: Terminal half life in CD1 mouse plasma at 10 mg/kg, iv by LC-MS/MS analysis; assay type: ADME, organism-based; conditions: in vivo
Mus musculus [8] = assay: AUC (0 to 24 hrs) in CD1 mouse plasma at 10 mg/kg, iv by LC-MS/MS analysis; assay type: ADME, organism-based; design: time < 24 hr, dose 10 mg/kg, route intravenous; conditions: in vivo
In short: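 CD-1 mice given a single 10 mg/kg iv dose (n = 3), in either 10% DMSO plus 1% Tween 80 in pH 8.0 phosphate buffer or 20% (2-hydroxypropyl)-β-cyclodextrin in pH 4.0 citrate buffer; plasma exposure measured.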

Mus musculus [9] = assay: Volume of distribution at steady state in CD1 mouse plasma at 10 mg/kg, iv by LC-MS/MS analysis; assay type: ADME, organism-based; conditions: in vivo
[10] = Oral bioavailability in CD1 mouse plasma by LC-MS/MS analysis; assay type: ADME, organism-based
[11] = Fraction unbound in mouse plasma at 1 uM by equilibrium dialysis method; assay type: ADME, cell-free
Escherichia coli [12] = assay: Antibacterial activity against quinolone resistant Escherichia coli by broth microdilution method; assay type: functional; conditions: Escherichia coli; for MIC: read-out: MIC
In short: (§1)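 MICs were determined by CLSI broth methods, except that organisms were grown in brain–heart–infusion medium. The panel comprised wild-type and resistant E. coli and A. baumannii strains, including 12 strains whose details are given by reference.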

Escherichia coli [13] = assay: Antibacterial activity against wild type Escherichia coli by broth microdilution method; assay type: functional; in short: as §1
Escherichia coli [14] = assay: Antibacterial activity against beta-lactam resistant Escherichia coli by broth microdilution method; assay type: functional; conditions: Escherichia coli; for MIC: read-out: MIC; in short: as §1
Escherichia coli [15] = assay: Antibacterial activity against aminoglycoside resistant Escherichia coli by broth microdilution method; assay type: functional; conditions: Escherichia coli; for MIC: read-out: MIC; in short: as §1
Escherichia coli [16] = assay: Antibacterial activity against multidrug resistant Escherichia coli by broth microdilution method; assay type: functional; conditions: Escherichia coli; for MIC: read-out: MIC; in short: as §1
Acinetobacter baumannii [17] = assay: Antibacterial activity against wild type Acinetobacter baumannii by broth microdilution method; assay type: functional; in short: as §1
Acinetobacter baumannii [18] = assay: Antibacterial activity against aminoglycoside resistant Acinetobacter baumannii by broth microdilution method; assay type: functional; conditions: Acinetobacter baumannii; for MIC: read-out: MIC; in short: as §1
Acinetobacter baumannii [19] = assay: Antibacterial activity against quinolone resistant Acinetobacter baumannii by broth microdilution method; assay type: functional; conditions: Acinetobacter baumannii; for MIC: read-out: MIC; in short: as §1
Acinetobacter baumannii [20] = assay: Antibacterial activity against beta-lactam resistant Acinetobacter baumannii by broth microdilution method; assay type: functional; conditions: Acinetobacter baumannii; for MIC: read-out: MIC; in short: as §1
Acinetobacter baumannii [21] = assay: Antibacterial activity against carbapenem resistant Acinetobacter baumannii by broth microdilution method; assay type: functional; conditions: Acinetobacter baumannii; for MIC: read-out: MIC; in short: as §1
Acinetobacter baumannii [22] = assay: Antibacterial activity against multidrug resistant Acinetobacter baumannii by broth microdilution method; assay type: functional; conditions: Acinetobacter baumannii; for MIC: read-out: MIC; in short: as §1
[23] = Inhibition of His tagged Escherichia coli ATCC 25922 DNA gyrase A expressed in Escherichia coli BL21 (DE3) pLysS cells assessed as reduction in enzyme-mediated supercoiling of relaxed plasmid DNA pNO1 after 30 mins in presence of biotinylated TFO1 by fluorescence assay
[24] = Inhibition of Escherichia coli DNA topoisomerase 4 assessed as reduction in decatenation activity using kinetoplast concatenated DNA as substrate after 30 mins by picogreen dye based fluorescence assay

| SMILES | MIC (Escherichia coli [1]) [µg/mL] | MIC (Escherichia coli [2]) [µg/mL] | MIC (Escherichia coli [3]) [µg/mL] | MIC (Acinetobacter baumannii [4]) [µg/mL] | MIC (Acinetobacter baumannii [5]) [µg/mL] | MIC (Klebsiella pneumoniae) [µg/mL] | MIC (Escherichia coli [6]) [µg/mL] | MIC90 (Escherichia coli [12]) [µg/mL] | MIC (Escherichia coli [12]) [µg/mL] | MIC90 (Escherichia coli [13]) [µg/mL] | MIC90 (Escherichia coli [14]) [µg/mL] | MIC (Escherichia coli [14]) [µg/mL] | MIC90 (Escherichia coli [15]) [µg/mL] | MIC (Escherichia coli [15]) [µg/mL] | MIC90 (Escherichia coli [16]) [µg/mL] | MIC (Escherichia coli [16]) [µg/mL] | MIC50 (Acinetobacter baumannii [17]) [µg/mL] | MIC90 (Acinetobacter baumannii [17]) [µg/mL] | MIC50 (Acinetobacter baumannii [18]) [µg/mL] | MIC90 (Acinetobacter baumannii [18]) [µg/mL] | further results |
| --- | --- | --- | --- | --- | --- | --- | --- | --- | --- | --- | --- | --- | --- | --- | --- | --- | --- | --- | --- | --- | --- |
| Cn1c(CN2CCCC2)cc2cc3c(cc21)CCCc1c-3[nH]c(=O)c(C(=O)O)c1O | 0.78 (≈ 1.91 µM) | 0.78 (≈ 1.91 µM) | 1.6 (≈ 3.93 µM) | 0.78 (≈ 1.91 µM) | 1.6 (≈ 3.93 µM) | 0.78 (≈ 1.91 µM) | 6.3 | 0.5 (≈ 1.23 µM) | 0.12 to 0.5 (≈ 0.295 to 1.23 µM) | 0.5 (≈ 1.23 µM) | 0.5 (≈ 1.23 µM) | 0.12 to 0.5 (≈ 0.295 to 1.23 µM) | 0.5 (≈ 1.23 µM) | 0.12 to 0.5 (≈ 0.295 to 1.23 µM) | 0.5 (≈ 1.23 µM) | 0.12 to 0.5 (≈ 0.295 to 1.23 µM) | 2 (≈ 4.91 µM) | 16 (≈ 39.3 µM) | 2 (≈ 4.91 µM) | 16 (≈ 39.3 µM) | beta t1/2 (Mus musculus [7]): 2.8 h; AUC (Mus musculus [8]): 4050 ng·h/mL; Vdss (Mus musculus [9]): 8.1 L/kg; bioavailability [10]: 33%; Fu [11]: 0.11; MIC (Acinetobacter baumannii [18]): 0.12 to 16 µg/mL (≈ 0.295 to 39.3 µM); MIC50 (Acinetobacter baumannii [19]): 2 µg/mL (≈ 4.91 µM); MIC90 (Acinetobacter baumannii [19]): 16 µg/mL (≈ 39.3 µM); MIC (Acinetobacter baumannii [19]): 0.12 to 16 µg/mL (≈ 0.295 to 39.3 µM); MIC50 (Acinetobacter baumannii [20]): 2 µg/mL (≈ 4.91 µM); MIC90 (Acinetobacter baumannii [20]): 16 µg/mL (≈ 39.3 µM); MIC (Acinetobacter baumannii [20]): 0.12 to 16 µg/mL (≈ 0.295 to 39.3 µM); MIC50 (Acinetobacter baumannii [21]): 2 µg/mL (≈ 4.91 µM); MIC90 (Acinetobacter baumannii [21]): 16 µg/mL (≈ 39.3 µM); MIC (Acinetobacter baumannii [21]): 0.12 to 16 µg/mL (≈ 0.295 to 39.3 µM); MIC50 (Acinetobacter baumannii [22]): 2 µg/mL (≈ 4.91 µM); MIC90 (Acinetobacter baumannii [22]): 16 µg/mL (≈ 39.3 µM); MIC (Acinetobacter baumannii [22]): 0.12 to 16 µg/mL (≈ 0.295 to 39.3 µM) |
| CCNCc1cc2cc(-c3[nH]c(=O)c(C(=O)O)c(O)c3CC)ccc2n1C | 1.6 (≈ 4.33 µM) | 0.39 (≈ 1.06 µM) | 3.1 (≈ 8.39 µM) | 0.78 (≈ 2.11 µM) | 6.3 (≈ 17.1 µM) | 0.39 (≈ 1.06 µM) | 1.6 | 4 (≈ 10.8 µM) | 0.25 to 4 (≈ 0.677 to 10.8 µM) | 4 (≈ 10.8 µM) | 4 (≈ 10.8 µM) | 0.25 to 4 (≈ 0.677 to 10.8 µM) | 4 (≈ 10.8 µM) | 0.25 to 4 (≈ 0.677 to 10.8 µM) | 4 (≈ 10.8 µM) | 0.25 to 4 (≈ 0.677 to 10.8 µM) | 2 (≈ 5.41 µM) | 16 (≈ 43.3 µM) | 2 (≈ 5.41 µM) | 16 (≈ 43.3 µM) | pIC50 [23]: 6.52; pIC50 [24]: 5.48; MIC50 (Escherichia coli [12]): 1 µg/mL (≈ 2.71 µM); MIC50 (Escherichia coli [13]): 1 µg/mL (≈ 2.71 µM); MIC50 (Escherichia coli [14]): 1 µg/mL (≈ 2.71 µM); MIC50 (Escherichia coli [15]): 1 µg/mL (≈ 2.71 µM); MIC50 (Escherichia coli [16]): 1 µg/mL (≈ 2.71 µM); MIC (Acinetobacter baumannii [18]): 0.5 to 32 µg/mL (≈ 1.35 to 86.6 µM); MIC50 (Acinetobacter baumannii [19]): 2 µg/mL (≈ 5.41 µM); MIC90 (Acinetobacter baumannii [19]): 16 µg/mL (≈ 43.3 µM); MIC (Acinetobacter baumannii [19]): 0.5 to 32 µg/mL (≈ 1.35 to 86.6 µM); MIC50 (Acinetobacter baumannii [20]): 2 µg/mL (≈ 5.41 µM); MIC90 (Acinetobacter baumannii [20]): 16 µg/mL (≈ 43.3 µM); MIC (Acinetobacter baumannii [20]): 0.5 to 32 µg/mL (≈ 1.35 to 86.6 µM); MIC50 (Acinetobacter baumannii [21]): 2 µg/mL (≈ 5.41 µM); MIC90 (Acinetobacter baumannii [21]): 16 µg/mL (≈ 43.3 µM); MIC (Acinetobacter baumannii [21]): 0.5 to 32 µg/mL (≈ 1.35 to 86.6 µM); MIC50 (Acinetobacter baumannii [22]): 2 µg/mL (≈ 5.41 µM); MIC90 (Acinetobacter baumannii [22]): 16 µg/mL (≈ 43.3 µM); MIC (Acinetobacter baumannii [22]): 0.5 to 32 µg/mL (≈ 1.35 to 86.6 µM) |
